pEC50: −log10 of the molar value.

The target in assay [1] is T1, Peroxisome proliferator-activated receptor delta (Homo sapiens, UniProt Q03181).
T1 sequence (Q03181 whole entry): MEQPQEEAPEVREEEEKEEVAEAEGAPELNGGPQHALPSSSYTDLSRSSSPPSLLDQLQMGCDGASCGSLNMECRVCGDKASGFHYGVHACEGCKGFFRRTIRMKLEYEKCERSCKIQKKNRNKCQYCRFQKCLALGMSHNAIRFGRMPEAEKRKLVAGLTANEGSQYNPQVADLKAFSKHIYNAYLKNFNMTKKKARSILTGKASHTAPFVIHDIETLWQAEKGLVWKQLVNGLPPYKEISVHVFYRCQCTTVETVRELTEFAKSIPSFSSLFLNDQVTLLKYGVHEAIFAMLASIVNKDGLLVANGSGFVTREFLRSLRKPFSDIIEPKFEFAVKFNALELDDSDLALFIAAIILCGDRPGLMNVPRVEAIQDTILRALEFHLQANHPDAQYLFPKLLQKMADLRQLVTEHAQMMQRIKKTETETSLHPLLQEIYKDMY
As to the kind of experiment: Agonist activity at human PPAR delta by FRET assay. In kind it is functional.

In assay [2] the target is T2, Peroxisome proliferator-activated receptor alpha (Homo sapiens, UniProt Q07869).
T2 sequence (Q07869 whole entry): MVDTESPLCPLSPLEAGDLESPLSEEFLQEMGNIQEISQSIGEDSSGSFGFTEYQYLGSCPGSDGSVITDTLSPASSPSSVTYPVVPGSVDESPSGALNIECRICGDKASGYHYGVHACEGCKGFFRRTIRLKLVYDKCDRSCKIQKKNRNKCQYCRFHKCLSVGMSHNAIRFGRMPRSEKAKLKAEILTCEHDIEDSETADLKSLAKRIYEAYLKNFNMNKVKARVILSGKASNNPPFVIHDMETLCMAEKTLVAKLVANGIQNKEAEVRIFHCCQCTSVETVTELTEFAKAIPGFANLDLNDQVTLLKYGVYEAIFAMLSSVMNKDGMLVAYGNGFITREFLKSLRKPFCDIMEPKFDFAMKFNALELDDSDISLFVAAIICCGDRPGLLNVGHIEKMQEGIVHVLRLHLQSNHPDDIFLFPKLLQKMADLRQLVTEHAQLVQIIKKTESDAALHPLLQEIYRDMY
As to the kind of experiment: Agonist activity at human PPAR alpha by FRET assay. In kind it is functional. An outline of the steps: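 Human PPARα ligand binding domain (GST-tagged) association with biotin-labeled co-activator CBP; Eu-labeled anti-GST antibody and streptavidin-APC; incubated 2 h at rt in buffer with or without compound; fluorescence read at 615 or 655 nm emission, 340 nm excitation.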

Assay [3] has as its target T3, Peroxisome proliferator-activated receptor gamma (Mus musculus, UniProt P37238).
T3 sequence (P37238 whole entry): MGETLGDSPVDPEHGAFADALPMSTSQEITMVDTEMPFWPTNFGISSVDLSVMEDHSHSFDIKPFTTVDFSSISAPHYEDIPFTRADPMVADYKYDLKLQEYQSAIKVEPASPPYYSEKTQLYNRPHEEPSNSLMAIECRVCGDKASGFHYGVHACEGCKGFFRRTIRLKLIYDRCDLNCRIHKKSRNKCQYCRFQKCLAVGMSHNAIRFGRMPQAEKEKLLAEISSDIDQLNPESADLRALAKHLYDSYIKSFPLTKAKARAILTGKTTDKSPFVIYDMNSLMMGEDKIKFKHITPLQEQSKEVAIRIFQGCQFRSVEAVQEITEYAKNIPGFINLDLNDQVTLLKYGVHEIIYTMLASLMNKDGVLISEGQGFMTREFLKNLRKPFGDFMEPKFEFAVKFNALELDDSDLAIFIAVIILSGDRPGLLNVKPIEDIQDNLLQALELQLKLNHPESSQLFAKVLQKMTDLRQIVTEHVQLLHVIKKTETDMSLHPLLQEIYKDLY
The assay can be described thus: Agonist activity at PPAR gamma in mouse 3T3L1 cells assessed as increase in insulin receptor by IRBA. In kind it is functional, cell-based, 3T3-L1.

Regarding `CCc1ccc(OCCCOc2ccc3c(c2)CC[C@H]3CC(=O)O)c(OC)c1`, the pEC50 in assay [1] is 8.57; in assay [2], 6.15; in assay [3], 5.78.
On to `CCCc1cc(-c2nc(CO)c(C(=O)O)s2)ccc1OCCCOc1ccc2c(c1)CC[C@H]2CC(=O)O`, for which the pEC50 in assay [1] was 7.92; in assay [2], 5.19; in assay [3], 6.05.
For `COc1ccncc1-c1ccc(OCCCOc2ccc3c(c2)CC[C@H]3CC(=O)O)cc1`, in that order: 7.37, < 5.00 and 6.31.
`CCCc1cc(-c2nc3c(s2)CCC3)ccc1OCCCOc1ccc2c(c1)CC[C@H]2CC(=O)O`: the results for the pEC50 in assay [1], in assay [2] and in assay [3] were 8.46, 6.48 and 7.03, respectively.
The corresponding values for `CCc1ccc(OCCCOc2ccc3c(c2)CC[C@H]3CC(=O)O)cc1` are 8.05, 5.70 and 5.21.
Consider `Cn1ccc2cc(OCCCOc3ccc4c(c3)CC[C@H]4CC(=O)O)ccc21`, for which the pEC50 was 7.40 in assay [1], 5.17 in assay [2] and 5.99 in assay [3].
For `CCOc1ccc(OCCCOc2ccc3c(c2)CC[C@H]3CC(=O)O)cc1`, in that order: 8.18, < 5.00 and 6.03.
Regarding `O=C(O)C[C@@H]1CCc2cc(OCCCOc3ccc(-c4ccc5cc[nH]c5c4)cc3)ccc21`, the pEC50 is 8.82 in assay [1], 5.18 in assay [2] and 6.13 in assay [3].
For `COc1cc(-c2nc(C)c(C(=O)O)s2)ccc1OCCCOc1ccc2c(c1)CC[C@H]2CC(=O)O`, in that order: 7.55, 5.00 and 6.00.
For `CCCc1c(OCCCOc2ccc3c(c2)CC[C@H]3CC(=O)O)ccc2[nH]ccc12`, in that order: 8.21, < 5.00 and 6.34.
For `CCCc1cc(-c2nc(CC)cs2)ccc1OCCCOc1ccc2c(c1)CC[C@H]2CC(=O)O`, in that order: 7.96, 6.83 and 7.35.
With `O=C(O)C[C@@H]1CCc2cc(OCCCOc3ccc(C(F)(F)F)cc3)ccc21`, the pEC50 in assay [1] was 8.38; in assay [2], 5.79; in assay [3], 5.25.
With `O=C(O)C[C@@H]1CCc2cc(OCCCOc3ccccc3)ccc21`, the pEC50 in assay [1] was 7.36; in assay [2] it was < 5.00; in assay [3], < 5.00.
Consider `O=C(O)C[C@@H]1CCc2cc(OCCCOc3ccc(-c4cccnc4)cc3)ccc21`, for which the pEC50 in assay [1] was 8.64; in assay [2] it was 5.77; in assay [3], 6.26.
For `COc1cc(-c2nc(C)c(C(C)=O)s2)ccc1OCCCOc1ccc2c(c1)CC[C@H]2CC(=O)O`, in that order: 8.47, 6.25 and 7.31.
The corresponding values for `O=C(O)C[C@@H]1CCc2cc(OCCCOc3ccc4[nH]ccc4c3)ccc21` are 7.62, < 5.00 and 5.74.
For `Cc1cc(-c2nc(C(F)(F)F)ns2)ccc1OCCCOc1ccc2c(c1)CC[C@H]2CC(=O)O`, in that order: 8.47, 6.28 and 6.80.
For `O=C(O)C[C@@H]1CCc2cc(OCCCOc3ccc(-n4cnnc4)cc3Cl)ccc21`, the pEC50 was 5.65 in assay [1], 5.16 in assay [2] and 5.06 in assay [3].
The corresponding values for `COc1cc(-c2nc3c(s2)CCCC3)ccc1OCCCOc1ccc2c(c1)CC[C@H]2CC(=O)O` are 8.48, 7.36 and 7.08.
For `N#Cc1ccc(OCCCOc2ccc3c(c2)CC[C@H]3CC(=O)O)cc1`, in that order: 8.14, 5.24 and 6.20.
For the molecule `O=C(O)C[C@@H]1CCc2cc(OCCCOc3ccc(-c4nc5c(s4)CCC5)cc3)ccc21`, the pEC50 was 8.89 in assay [1], 6.95 in assay [2] and 5.92 in assay [3].
With `COc1cc(-c2nc3c(s2)CCC3)ccc1OCCCOc1ccc2c(c1)CC[C@H]2CC(=O)O`, the pEC50 in assay [1] is 8.39; in assay [2], 7.28; in assay [3], 6.94.
Consider `CCCc1cc(-c2nc(OCC)c(C)s2)ccc1OCCCOc1ccc2c(c1)CC[C@H]2CC(=O)O`, for which the figures for the pEC50 in assay [1], in assay [2] and in assay [3] were 8.49, 7.21 and 7.47, respectively.
The corresponding values for `COc1csc(-c2ccc(OCCCOc3ccc4c(c3)CC[C@H]4CC(=O)O)c(OC)c2)n1` are 8.52, 6.12 and 7.16.
As for `COc1cc(-c2nc(OC(C)C)cs2)ccc1OCCCOc1ccc2c(c1)CC[C@H]2CC(=O)O`, the pEC50 in assay [1] is 8.52; in assay [2], 6.74; in assay [3], 7.36.
Take `O=C(O)C[C@@H]1CCc2cc(OCCCOc3ccc4cc[nH]c4c3)ccc21`: the pEC50 in assay [1] is 7.72; in assay [2], < 5.00; in assay [3], < 5.00.
`CCOc1nc(-c2ccc(OCCCOc3ccc4c(c3)CC[C@H]4CC(=O)O)c(OC)c2)sc1C`: the results for the pEC50 in assay [1], in assay [2] and in assay [3] were 8.22, 6.82 and 6.75, respectively.
For `Cc1ccc(OCCCOc2ccc3c(c2)CC[C@H]3CC(=O)O)cc1C`, in that order: 7.17, < 5.00 and < 5.00.
The corresponding values for `COc1cc(C)ccc1OCCCOc1ccc2c(c1)CC[C@H]2CC(=O)O` are 8.12, < 5.00 and 5.78.
On to `Cc1cc2cc(OCCCOc3ccc4c(c3)CC[C@H]4CC(=O)O)ccc2[nH]1`, for which the pEC50 was 7.17 in assay [1], < 5.00 in assay [2] and 5.44 in assay [3].
On to `CCCc1cc(-c2nc(C(F)(F)F)cs2)ccc1OCCCOc1ccc2c(c1)CC[C@H]2CC(=O)O`, for which the pEC50 was 8.48 in assay [1], 6.71 in assay [2] and 7.26 in assay [3].
For `CCCc1cc(-c2nc(C)c(C(C)=O)s2)ccc1OCCCOc1ccc2c(c1)CC[C@H]2CC(=O)O`, in that order: 7.74, 6.76 and 7.77.
The corresponding values for `CCCc1cc(C#N)ccc1OCCCOc1ccc2c(c1)CC[C@H]2CC(=O)O` are 7.60, 5.40 and 6.24.
For `Cc1noc2c(C)c(OCCCOc3ccc4c(c3)CC[C@H]4CC(=O)O)ccc12`, in that order: 8.09, < 5.00 and 6.54.
For the molecule `Cc1cccc(-c2ccc(OCCCOc3ccc4c(c3)CC[C@H]4CC(=O)O)cc2)n1`, the pEC50 was 8.66 in assay [1], 5.28 in assay [2] and 6.26 in assay [3].
Consider `CC(=O)c1sc(-c2ccc(OCCCOc3ccc4c(c3)CC[C@H]4CC(=O)O)cc2)nc1C`, for which the pEC50 in assay [1] was 8.16; in assay [2] it was 5.60; in assay [3] it was 6.32.
For `COc1ncc(-c2ccc(OCCCOc3ccc4c(c3)CC[C@H]4CC(=O)O)cc2)c(OC)n1`, in that order: 8.25, < 5.00 and 6.52.
For `CCCc1cc(-c2nc(OCC)cs2)ccc1OCCCOc1ccc2c(c1)CC[C@H]2CC(=O)O`, in that order: 8.70, 6.98 and 7.39.
Consider `Cc1c(OCCCOc2ccc3c(c2)CC[C@H]3CC(=O)O)ccc2[nH]ccc12`, for which the negative logarithm of the EC50 (pEC50) was 6.54 in assay [1], < 5.00 in assay [2] and 5.16 in assay [3].
For `O=C(O)C[C@@H]1CCc2cc(OCCCOc3ccc(-c4ccsc4)cc3)ccc21`, in that order: 8.23, < 5.00 and 6.19.

For the origin of these results see ChEMBL document CHEMBL1142242, “Indanylacetic acid derivatives carrying 4-thiazolyl-phenoxy tail groups, a new class of potent PPAR alpha/gamma/delta pan agonists: synthesis, structure-activity relationship, and in vivo efficacy” (J Med Chem, 2007).
